Measured values collected from several papers.
Converted amounts (≈) assume the structure as drawn.

With `O=C(N[C@H](CO)[C@H](O)c1ccc([N+](=O)[O-])cc1)C(Cl)Cl` the MIC was 0.98 µg/mL (≈ 3.03 µM) (Bacillus; microbial growth, broth dilution; ATCC27859).
`CC1CCN(CCCN2/C(=C/c3cc[n+](C)c4ccccc34)Sc3ccccc32)CC1.[I-]` has an MIC of 16 µg/mL (Pseudomonas aeruginosa; microbial growth, broth dilution; ATCCBAA2108; drug-resistant strain).
`CCCCCOc1ccc(-c2cc(-c3ccc(C(=O)N[C@H]4C[C@@H](O)[C@@H](O)NC(=O)[C@@H]5[C@@H](O)[C@@H](C)CN5C(=O)[C@H]([C@H](O)CC(N)=O)NC(=O)[C@H]([C@H](O)[C@@H](O)c5ccc(O)c(OS(=O)(=O)O)c5)NC(=O)[C@@H]5C[C@@H](O)CN5C(=O)[C@H]([C@@H](C)O)NC4=O)cc3)no2)cc1` has an inhibition of 53% (Kluyveromyces marxianus; biofilm formation; 1 µg/mL).
For `COC(=O)c1cc(-c2cccc(NC(=O)Nc3ccc(F)c(F)c3)c2)on1`, the MIC was over 64 µg/mL (Mycobacteroides abscessus; microbial growth, broth dilution; ATCC19977; 48 h).
With `[2H]C([2H])(c1cc(F)c(F)cc1F)n1c(=O)n(Cc2ncn(C)n2)c(=O)[nH]/c1=N\c1cc2cn(C)nc2cc1Cl` the EC50 was about 50 µM (Alphacoronavirus 1; viral replication, inhibitor, qPCR; CRFK).
`CCOC(=O)c1cc(-c2cccc(NC(=O)Nc3ccc(Cl)c(Cl)c3)c2)on1` gave an MIC of over 64 µg/mL (Mycobacteroides abscessus; microbial growth, broth dilution; ATCC19977; 48 h).
For `O=C(N[C@H](CO)[C@H](O)c1ccc([N+](=O)[O-])cc1)C(Cl)Cl`, the MIC was 0.98 µg/mL (≈ 3.03 µM) (Bacillus; microbial growth, broth dilution; ATCC27859; 18 h).
For `C[n+]1ccc(/C=C2\Sc3ccccc3N2CCCN2CCCCC2)c2ccccc21.[I-]`, the MIC was 64 µg/mL (Pseudomonas aeruginosa; microbial growth, broth dilution; ATCCBAA2108; drug-resistant strain).
With `COC(=O)c1cc(-c2cccc(NC(=O)Nc3ccc(Cl)c(C(F)(F)F)c3)c2)on1` the MIC was over 64 µg/mL (Mycobacteroides abscessus; microbial growth, broth dilution; ATCC19977; 48 h).
`CC[C@H](C)[C@H]1C(=O)N2CCC[C@H]2C(=O)O[C@H](C(C)(C)C)C[C@@H](C)C[C@H](O)[C@H](C)C2=N[C@@H](CCC(=O)N[C@@H](Cc3ccc(OC)cc3)C(=O)N(C)[C@@H](C)C(=O)N1C)CS2` gave an IC50 of 0.015 µM (Zika virus; viral replication; Huh7.5; 24 h).
